Assays:
[1] = Drug metabolism in 0.01 M phosphate buffer assessed as hydrolysis rate after 3 hrs at 50 degC
P388 [2] = experiment: In vivo antitumor activity against mouse P388 cells allografted in BDF/CDF mouse assessed as host survival time at 8 mg/kg, ip administered on days 1 to 9 relative to control; assay type: functional; details: route intraperitoneal
Summary of the method: (§1)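 P-388 lymphocytic leukemia, 10⁶ cells injected ip into BDF or CDF mice on day 0; drug given ip daily on days 1-9 at the stated dose. Read-out T/C: average survival time of treated mice as percent of untreated controls. Assays run by NCI Drug Research and Development Program.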

L1210 [3] = experiment: Inhibition of RNA synthesis in mouse L1210 cells; assay type: functional; details: read-out: ED50 (the source's name)
P388 [4] = experiment: In vivo antitumor activity against mouse P388 cells allografted in BDF/CDF mouse assessed as host survival time at 16 mg/kg, ip administered on days 1 to 9 relative to control; assay type: functional; details: route intraperitoneal
Summary of the method: as §1

[5] = Dissociation constant, pKa of Ar-COOH group of the compound; assay type: physicochemical
P388 [6] = experiment: In vivo antitumor activity against mouse P388 cells allografted in BDF/CDF mouse assessed as host survival time at 0.5 mg/kg, ip administered on days 1 to 9 relative to control; assay type: functional; details: route intraperitoneal
Summary of the method: as §1

Calf thymus DNA = experiment: Binding affinity to calf thymus DNA assessed as change in melting temperature at 5 uM by spectrophotometer analysis; assay type: nucleic-acid assay; details: Bos taurus
Summary of the method: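 Drug dissolved in Me2SO, diluted with buffer, then mixed with calf thymus DNA. Final mix: 0.01 M phosphate pH 7, 5×10^-5 M DNA, 5×10^-6 M drug, 10^-5 M EDTA, 5% Me2SO. Absorbance at 259 nm recorded every 30 s while heating at 18 °C/h. Tm is the midpoint of the corrected curve; the shift is taken against DNA alone.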

P388 [7] = experiment: In vivo antitumor activity against mouse P388 cells allografted in BDF/CDF mouse assessed as host survival time at 4 mg/kg, ip administered on days 1 to 9 relative to control; assay type: functional; details: route intraperitoneal
Summary of the method: as §1

[8] = Partition coefficient, log P of the compound; assay type: physicochemical; details: octanol/water
Rattus norvegicus [9] = species on record: Rattus norvegicus; experiment: Cardiotoxicity in rat ECG model; details: in vivo
P388 [10] = experiment: In vivo antitumor activity against mouse P388 cells allografted in BDF/CDF mouse assessed as host survival time at 0.25 mg/kg, ip administered on days 1 to 9 relative to control; assay type: functional; details: route intraperitoneal
Summary of the method: as §1

P388 [11] = experiment: In vivo antitumor activity against mouse P388 cells allografted in BDF/CDF mouse assessed as host survival time at 0.125 mg/kg, ip administered on days 1 to 9 relative to control; assay type: functional; details: route intraperitoneal
Summary of the method: as §1

P388 [12] = experiment: In vivo antitumor activity against mouse P388 cells allografted in BDF/CDF mouse assessed as host survival time at 1 mg/kg, ip administered on days 1 to 9 relative to control; assay type: functional; details: route intraperitoneal
Summary of the method: as §1

L1210 [13] = experiment: Inhibition of DNA synthesis in mouse L1210 cells; assay type: functional; details: read-out: ED50 (the source's name)
[14] = Half life in 0.01 M phosphate buffer at 10 uM at pH 7.4 at 50 degC; assay type: physicochemical
Summary of the method: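 Drug at 1×10^-5 M in 0.01 M phosphate, pH 7.4, 50 °C, no DNA. Absorbance followed continuously for 3 h at a drug-specific wavelength (345 or 259 nm). Buffer baseline subtracted. Data fit to A = ΣA0 + c·e^(-kt), with ΣA0 the absorbance of daunorubicin plus the […], and t1/2 derived from the fit.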

Rattus norvegicus [15] = species on record: Rattus norvegicus; experiment: Cardiotoxicity in rat ECG model relative to adriamycin; details: in vivo
P388 [16] = experiment: In vivo antitumor activity against mouse P388 cells allografted in BDF/CDF mouse assessed as host survival time at 2 mg/kg, ip administered on days 1 to 9 relative to control; assay type: functional; details: route intraperitoneal
Summary of the method: as §1

In the case of `COc1cccc2c1C(=O)c1c(O)c3c(c(O)c1C2=O)C[C@@](O)(/C(C)=N/NC(=O)c1ccc(Cl)cc1)C[C@@H]3O[C@H]1C[C@H](N)[C@H](O)[C@H](C)O1.Cl`, the Drug metabolism [1] is reported as “metabolite_detected”, the T/C (P388 [2]) is reported as 109% and the EC50 (L1210 [3]) is reported as 1000 nM. It also gave a T/C (P388 [4]) of 63%, a pKa [5] of 4.03 and a T/C (P388 [6]) of 139%. It also gave a ΔTm (Calf thymus DNA) of 11.4 °C, a T/C (P388 [7]) of 211% and a logP [8] of 1.75. It also gave an MCCD (Rattus norvegicus [9]) of 48 mg/kg, a T/C (P388 [10]) of 145% and a T/C (P388 [11]) of 110%. It also gave a T/C (P388 [12]) of 145%, an EC50 (L1210 [13]) of 1900 nM and a half-life at 10 µM [14] of 37 min. It also gave a Ratio (Rattus norvegicus [15]) of 3.5 and a T/C (P388 [16]) of 163%.

— ChEMBL document CHEMBL3244385, “Antitumor anthracycline antibiotics. Structure-activity and structure-cardiotoxicity relationships of rubidazone analogues” (J Med Chem, 1978)
